Experimental data as given in ChEMBL document CHEMBL1649091, “Flavonoids with an oligopolysulfated moiety: a new class of anticoagulant agents” (J Med Chem, 2011).
The source made the active and inactive calls. No cut-off for these calls is given here.

Experiments:
Plasma [1] = assay: Anticoagulant activity in human plasma assessed as increase in thrombin time at 5 x 10^-3M relative to control; format: functional, cell-free
Outline: (§1)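 Citrated pooled normal human plasma, 1:1 with compound in water (water control), held 2 min at 37 °C before coagulometer reading. APTT: reagent, 6 min at 37 °C, then 25 mmol/L CaCl2. PT: prewarmed reagent. TT: prewarmed 100 U/mL thrombin. Ratio is clotting time with compound over time with water. Duplicates repeated on three days (n = 6).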

Plasma [2] = assay: Anticoagulant activity in human plasma assessed as increase in activated partial prothrombin time at 5 x 10^-3M relative to control; format: functional; outline: as §1
Plasma [3] = assay: Anticoagulant activity in human plasma assessed as increase in prothrombin time at 5 x 10^-3M relative to control; format: functional; outline: as §1
Plasma [4] = assay: Anticoagulant activity in human plasma assessed as increase in thrombin time at 0.5 x 10^-3M relative to control; format: functional, cell-free; outline: as §1
[5] = Antiplatelet activity against collagen ADP-induced human platelet aggregation assessed as closure time at 6.25 x 10^-4M; format: functional
Outline: (§2)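 Compound solution added to citrated human whole blood (125 µL into 1875 µL) to the final concentration stated, then run on a PFA-100 in collagen/ADP and collagen/epinephrine cartridges. Closure time is the time until platelets occlude the membrane aperture, in seconds. Mean ± SEM of three independent experiments.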

Blood [6] = assay: Anticoagulant activity in human whole blood assessed as maximum amplitude at 6.25 x 10^-4M by thromboelastography in presence of extrinsic activators; format: functional
Outline: (§3)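 Citrated whole blood from healthy donors (1:9 citrate), run within 5 h on a ROTEM analyzer. Compound in saline diluted 1:16 into blood to the final concentration stated; saline control. Intrinsic (InTEM) or extrinsic (ExTEM) activator added. Clot monitored at 37 °C in an oscillating cup-and-pin system for up to 60 min, giving R, K, angle and MA.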

Blood [7] = assay: Anticoagulant activity in human whole blood assessed as clotting time at 6.25 x 10^-4M by thromboelastography in presence of intrinsic activators; format: functional; outline: as §3
[8] = biological target: Prothrombin (Homo sapiens) (UniProt P00734); assay: Inhibition of human thrombin
Outline: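 Direct thrombin assay without ATIII: compound in water in 50 mM Tris/HCl pH 8.3, 227 mM NaCl, 0.1% BSA, 10 min at 37 °C. Human thrombin (0.06 U/mL final) added for 10 min, then Chromozym TH (178 × 10^-6 M). Read at 405 nm every 12 s for 20 min. Percent inhibition from initial slope against water control. Duplicates on ≥3 days.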

[9] = biological target: Coagulation factor X (Homo sapiens) (UniProt P00742); assay: Inhibition of human factor 10a assessed as 25 x 10^-6M chromogenic TH substrate hydrolysis at 0.5 x 10^-3M
Outline: (§4)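 Direct FXa test, with buffer in place of ATIII: compound in water in 50 mM Tris/HCl pH 8.3, 227 mM NaCl, 0.1% BSA, 10 min at 37 °C. Human FXa (0.5 U/mL final) added for 10 min, then CBS 31.39 (25 or 125 × 10^-6 M). Read at 405 nm every 12 s for 20 min. Percent inhibition from initial slope against water control, Michaelis-Menten fit.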

[10] = biological target: T1, Coagulation factor X/antithrombin III (Homo sapiens) (UniProt P01008+P00742); assay: Inhibition of human antithrombin 3/factor 10a assessed as 125 x 10^-6M CBS31.39 substrate hydrolysis at 2 x 10^-3M; format: protein-complex assay
Blood [11] = assay: Anticoagulant activity in human whole blood assessed as alpha angle at 6.25 x 10^-4M by thromboelastography in presence of extrinsic activators; format: functional; outline: as §3
Blood [12] = assay: Anticoagulant activity in human whole blood assessed as clotting time at 6.25 x 10^-4M by thromboelastography in presence of extrinsic activators; format: functional; outline: as §3
Homo sapiens = species on record: Homo sapiens; assay: (§5) Anticoagulant activity in human plasma assessed as concentration required to double thrombin time; format: functional
Outline: (§6)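 Citrated pooled normal human plasma mixed 1:1 with compound in water (final 5 × 10-3 to 0.05 × 10^-3 M) and held 2 min at 37 °C. APTT: reagent added, 6 min at 37 °C, then 25 mmol/L CaCl2. PT: prewarmed PT reagent. TT: prewarmed thrombin (100 U/mL). Clotting read on a coagulometer, duplicate, three days (n = 6). Doubling concentration taken from linear regression of each concentration-response curve.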

Blood [13] = assay: Anticoagulant activity in human whole blood assessed as alpha angle at 6.25 x 10^-4M by thromboelastography in presence of intrinsic activators; format: functional; outline: as §3
[14] = biological target: Coagulation factor X (Homo sapiens) (UniProt P00742); assay: Inhibition of human factor 10a assessed as 125 x 10^-6M chromogenic TH substrate hydrolysis at 0.5 x 10^-3M; outline: as §4
[15] = biological target: T1, Coagulation factor X/antithrombin III (Homo sapiens); assay: Inhibition of human antithrombin 3/factor 10a assessed as 25 x 10^-6M CBS31.39 substrate hydrolysis at 0.5 x 10^-3M; format: protein-complex assay
[16] = biological target: Coagulation factor X (Homo sapiens) (UniProt P00742); assay: Inhibition of human factor 10a assessed as 125 x 10^-6M chromogenic TH substrate hydrolysis at 1 x 10^-3M; outline: as §4
Blood [17] = assay: Anticoagulant activity in human whole blood assessed as clotting formation time at 6.25 x 10^-4M by thromboelastography in presence of intrinsic activators; format: functional; outline: as §3
[18] = biological target: T1, Coagulation factor X/antithrombin III (Homo sapiens); assay: Inhibition of human antithrombin 3/factor 10a assessed as 125 x 10^-6M CBS31.39 substrate hydrolysis at 1 x 10^-3M; format: protein-complex assay
[19] = Anticoagulant activity in human plasma assessed as concentration required to double activated partial prothrombin time; format: functional; outline: as §6
[20] = Anticoagulant activity in human plasma assessed as concentration required to double prothrombin time; format: functional; outline: as §6
Blood [21] = assay: Anticoagulant activity in human whole blood assessed as maximum amplitude at 6.25 x 10^-4M by thromboelastography in presence of intrinsic activators; format: functional; outline: as §3
[22] = biological target: Coagulation factor X (Homo sapiens) (UniProt P00742); assay: Inhibition of human factor 10a assessed as 25 x 10^-6M chromogenic TH substrate hydrolysis at 2 x 10^-3M; outline: as §4
Blood [23] = assay: Anticoagulant activity in human whole blood assessed as clotting formation time at 6.25 x 10^-4M by thromboelastography in presence of extrinsic activators; format: functional; outline: as §3
[24] = biological target: Coagulation factor X (Homo sapiens) (UniProt P00742); assay: Inhibition of human factor 10a assessed as 25 x 10^-6M chromogenic TH substrate hydrolysis at 1 x 10^-3M; outline: as §4
[25] = biological target: T1, Coagulation factor X/antithrombin III (Homo sapiens); assay: Inhibition of human antithrombin 3/factor 10a assessed as 25 x 10^-6M CBS31.39 substrate hydrolysis at 1 x 10^-3M; format: protein-complex assay
[26] = biological target: Coagulation factor X (Homo sapiens) (UniProt P00742); assay: Inhibition of human factor 10a assessed as 125 x 10^-6M chromogenic TH substrate hydrolysis at 2 x 10^-3M; outline: as §4
[27] = biological target: T1, Coagulation factor X/antithrombin III (Homo sapiens); assay: Inhibition of human antithrombin 3/factor 10a assessed as 25 x 10^-6M CBS31.39 substrate hydrolysis at 2 x 10^-3M; format: protein-complex assay
[28] = Antiplatelet activity against collagen EPI-induced human platelet aggregation assessed as closure time at 6.25 x 10^-4M; format: functional; outline: as §2
[29] = biological target: T1, Coagulation factor X/antithrombin III (Homo sapiens); assay: Inhibition of human antithrombin 3/factor 10a assessed as 125 x 10^-6M CBS31.39 substrate hydrolysis at 0.5 x 10^-3M; format: protein-complex assay
Mus musculus [30] = assay: Anticoagulant activity in mouse assessed as increase in activated partial prothrombin time at 150 umol/kg, ip relative to control; format: functional
Outline: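 Adult male CD1 mice (30-35 g) given compound in saline ip at 150 µmol/kg, fasted on the day. Citrated portal vein blood taken at 30, 60 and 120 min. APTT measured in platelet-poor plasma. Expressed as ratio to saline-treated mice, mean ± SEM of three experiments.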

[31] = Stability of the compound in human plasma assessed as compound remaining after 3 hrs; format: ADME, cell-free; details: read-out: Activity
Outline: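 Compound at 25 µM final in human plasma diluted 1:1 with PBS pH 7.4, shaken at 37 °C for 180 min. Time-zero and 180-min samples quenched with TBA buffer and cold acetonitrile, then centrifuged. Supernatant dried, redissolved and analysed by HPLC. Three independent samples per time point.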

[32] = as §5; format: functional; outline: as §6
Mus musculus [33] = assay: Hepatotoxicity in mouse liver assessed as change in plasma GOT/GPT level at 150 umol/kg, ip; format: toxicity, organism-based; details: in vivo
Outline: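 Male CD1 mice (30-35 g), compound in saline ip at 150 µmol/kg. Portal vein citrated blood taken at 30, 60 and 120 min. GOT and GPT (U/L) measured in platelet-poor plasma on an automated chemistry analyzer. Four independent experiments, mean ± SEM.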

Plasma [34] = assay: Anticoagulant activity in human plasma assessed as increase in prothrombin time at 0.5 x 10^-3M relative to control; format: functional; outline: as §1
Plasma [35] = assay: Anticoagulant activity in human plasma assessed as increase in activated partial prothrombin time at 0.5 x 10^-3M relative to control; format: functional; outline: as §1

Coagulation factor X (Homo sapiens), sequence (P00742 41-179 limits assumed): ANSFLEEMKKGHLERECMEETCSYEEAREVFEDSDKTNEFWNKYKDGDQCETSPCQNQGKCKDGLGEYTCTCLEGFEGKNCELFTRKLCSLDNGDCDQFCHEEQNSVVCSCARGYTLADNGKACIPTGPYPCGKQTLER
Coagulation factor X (Homo sapiens), sequence (P00742 235-488 limits assumed): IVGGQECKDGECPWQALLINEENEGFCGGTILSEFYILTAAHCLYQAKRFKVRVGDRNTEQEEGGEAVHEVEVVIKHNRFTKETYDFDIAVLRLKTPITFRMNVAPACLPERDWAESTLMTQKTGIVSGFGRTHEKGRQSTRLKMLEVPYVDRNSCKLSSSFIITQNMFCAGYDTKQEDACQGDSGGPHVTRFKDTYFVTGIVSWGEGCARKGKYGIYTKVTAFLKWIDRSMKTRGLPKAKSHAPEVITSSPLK

Row | inhibition [8] | inhibition [9] | inhibition [10] | inhibition [14] | inhibition [15] | inhibition [16] | inhibition [18] | inhibition [24] | inhibition [25] | SMILES | Time [5] | Activity (Blood [6]) | Time (Blood [7]) | Activity (Blood [11]) | Time (Blood [12]) | Activity (Blood [13]) | Time (Blood [17]) | 2aPTT [19] | 2PT [20] | Activity (Blood [21]) | Time (Blood [23]) | also measured
1 | inactive | inactive | 58.1% | inactive | 30.5% | inactive | 46.2% | inactive | 40.2% | COc1ccc([C@@H]2CC(=O)c3c(O)cc(O[C@@H]4O[C@H](CO[C@@H]5O[C@@H](C)[C@H](OS(=O)(=O)O)[C@@H](OS(=O)(=O)O)[C@H]5OS(=O)(=O)O)[C@@H](OS(=O)(=O)O)[C@H](OS(=O)(=O)O)[C@H]4OS(=O)(=O)O)cc3O2)cc1O | 139 s | 59 mm | 300 s | 70 degree | 59 s | 57 degree | 214 s | 413 µM | 3620 µM | 40 mm | 116 s | Activity (Homo sapiens): inactive; inhibition [22]: inactive; inhibition [26]: inactive; inhibition [27]: 49.6%; Time [28]: 167 s; inhibition [29]: 39.7%
2 | inactive | inactive | 50.7% | inactive | inactive | inactive | 38.7% | inactive | 22.6% | COc1ccc(-c2cc(=O)c3c(O)cc(O[C@@H]4O[C@H](CO[C@@H]5O[C@@H](C)[C@H](OS(=O)(=O)O)[C@@H](OS(=O)(=O)O)[C@H]5OS(=O)(=O)O)[C@@H](OS(=O)(=O)O)[C@H](OS(=O)(=O)O)[C@H]4OS(=O)(=O)O)cc3o2)cc1O | 162 s | 54 mm | 267 s | 68 degree | 49 s | 57 degree | 229 s | 435 µM | 2230 µM | 45 mm | 150 s | fold change (FC) (Mus musculus [30]): 1.5; remaining at 3 h [31]: 95%; Activity [32]: > 5000 µM; Activity (Mus musculus [33]): Non-toxic; inhibition [26]: 23.4%; inhibition [27]: 43.7%; Time [28]: 171 s; inhibition [29]: 28.9%

Second part, the compound before the results:

Row | SMILES | inhibition [8] | inhibition [9] | inhibition [10] | inhibition [14] | inhibition [15] | inhibition [16] | inhibition [18] | inhibition [24] | inhibition [25] | Time [5] | Activity (Blood [6]) | Time (Blood [7]) | Activity (Blood [11]) | Time (Blood [12]) | Activity (Blood [13]) | Time (Blood [17]) | 2aPTT [19] | 2PT [20] | Activity (Blood [21]) | Time (Blood [23]) | also measured
3 | COc1ccc([C@@H]2CC(=O)c3c(O)cc(OS(=O)(=O)O)cc3O2)cc1OS(=O)(=O)O [HESPERETIN 3',7-O-DISULFATE] |  |  |  |  |  |  |  |  |  |  |  |  |  |  |  |  |  |  |  |  | Activity (Plasma [1]): inactive; fold change (FC) (Plasma [2]): 1.1; fold change (FC) (Plasma [3]): 1.2; Activity (Plasma [4]): inactive
4 | COc1ccc(-c2cc(=O)c3c(O)cc(OS(=O)(=O)O)cc3o2)cc1OS(=O)(=O)O |  |  |  |  |  |  |  |  |  |  |  |  |  |  |  |  |  |  |  |  | Activity (Plasma [1]): inactive; Activity (Plasma [4]): inactive; fold change (FC) (Plasma [34]): 1.1; fold change (FC) (Plasma [35]): 1.65
5 | C[C@H]1O[C@@H](OC[C@@H]2O[C@H](Oc3c(-c4ccc(OCCOS(=O)(=O)O)c(OCCOS(=O)(=O)O)c4)oc4cc(OCCOS(=O)(=O)O)cc(O)c4c3=O)[C@@H](OS(=O)(=O)O)[C@H](OS(=O)(=O)O)[C@H]2OS(=O)(=O)O)[C@@H](OS(=O)(=O)O)[C@@H](OS(=O)(=O)O)[C@@H]1OS(=O)(=O)O | inactive | 25.7% | 33.6% | inactive | 28.1% | 38.8% | 24.8% | 41.9% | 47.6% | 204 s | 61 mm | 560 s | 69 degree | 105 s | 67 degree | 122 s | 145 µM | 835 µM | 64 mm | 111 s | Activity [32]: 867 µM; inhibition [26]: 53.3%; inhibition [27]: 56%; Time [28]: >300 s; inhibition [29]: 20.3%
